Source: PubChem BioAssay (several laboratories)
ARFGAP1 inhibitor: rat ARFGAP1 inhibition; 0.26% of 360,000 active; AID 651572; Arfgap1-stimulated ARF1 GTP hydrolysis, GDP FP detection; inhibition, % at 16.5 µM; Q62848;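 active = inhibition above a per-plate limit, mean inhibition of low control wells plus 3 SD, cut at about 25% in these data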;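 also: 0% = DMSO wells with enzyme and 100% = wells lacking Arfgap1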
Target sequence (Q62848 1-136 limits assumed): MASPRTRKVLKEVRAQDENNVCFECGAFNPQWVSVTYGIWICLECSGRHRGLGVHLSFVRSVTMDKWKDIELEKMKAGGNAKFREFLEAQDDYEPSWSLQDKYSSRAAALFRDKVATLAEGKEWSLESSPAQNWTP
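Repeats: one replicate per compound; assay system: rat Arfgap1 catalytic domain, aa 1-136; times: enzyme reaction 120 min at 25 °C after 20 min preincubation; detection: FP of antibody-bound GDP Alexa 633 tracer, ex 620/em 688 nm; benchmarks: high control wells lacking Arfgap1, low control full reaction with DMSO; reagent: human ARF1(Δ1-17)-GTP substrate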
LEDGF integ inh: blocks HIV-1 LEDGF/p75-dependent DNA integration. TR-FRET IN-LEDGF/p75 DNA integration, Eu/Cy5. inhibition, % at 3.7 µM. 0.64% of 370,000 active;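 active = inhibition above the screen-wide mean plus 3 SD, cut at about 13% in these data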;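 also: signal is the Cy5 over europium emission ratio at 671 and 618 nm; 0% = plate median of compound wells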
CASP6 VEID inh: blocks human caspase-6 cleavage activity; inhibition, % at 12.5 µM; 0.53% of 350,000 active; P55212; purified caspase-6, Z-VEID-R110 cleavage fluorescence;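 active = mean inhibition across replicates at least about 35%, with every replicate also reaching that limit, limit read from the data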;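 also: 0% = median of neutral control wells and 100% = no fluorescence left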
ASAP1 GAP inh: blocks human ASAP1-stimulated Arf1 GTP hydrolysis; Q9ULH1; GDP FP detection; inhibition, % at 16.5 µM; 0.19% of 360,000 active; in the data active = inhibition above about 25%;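 also: 0% = vehicle with enzyme and substrate and 100% = no enzyme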
TDP2 inh: blocks human TDP2 phosphodiesterase activity; recombinant TDP2, T5PNP hydrolysis, p-nitrophenol absorbance 415 nm; O95551; inhibition, % at 12.8 µM; 0.34% of 370,000 active; AID 720702;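 active = inhibition above the mean of all tested compounds plus 3 SD, set per campaign, cut at about 25% in these data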;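 also: 0% = DMSO with enzyme and 100% = buffer with substrate but no TDP2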
Target sequence (O95551 whole entry, looked up): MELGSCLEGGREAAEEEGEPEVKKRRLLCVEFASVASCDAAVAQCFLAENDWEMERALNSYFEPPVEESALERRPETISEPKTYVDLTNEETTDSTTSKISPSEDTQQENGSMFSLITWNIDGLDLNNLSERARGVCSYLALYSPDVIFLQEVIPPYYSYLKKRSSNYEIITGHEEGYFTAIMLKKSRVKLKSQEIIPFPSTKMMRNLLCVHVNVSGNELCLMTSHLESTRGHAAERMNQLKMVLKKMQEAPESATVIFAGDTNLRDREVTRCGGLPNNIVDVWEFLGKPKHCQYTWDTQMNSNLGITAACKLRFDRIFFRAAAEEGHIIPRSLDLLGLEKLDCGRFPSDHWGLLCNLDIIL
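Test system: Human TDP2 enzyme | Reagent: 5 mM T5PNP | Compound dosing: 12.8 µM single point, 1% DMSO | Incubation: Enzyme reaction with compound for 2 h at 37 °C | Technique: p-Nitrophenol epi absorbance | Read-out: % inhibition relative to enzyme-containing and enzyme-free wells | Benchmarks: High control without enzyme, low control DMSO plus TDP2 | Replicates: Singlicate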
ASAP1 inh confirm: ASAP1 inhibition confirmed; shares compounds with ASAP1 GAP inh; ASAP1-stimulated Arf1 GTPase, GDP fluorescence polarization; 37% of 620 active; inhibition, % at 16.5 µM;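 active = mean inhibition over triplicates exceeds the hit threshold derived for the earlier primary screening run, cut at about 25% in these data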
ARFGAP1 confirm: confirmation of rat ARFGAP1 inhibitors | 30% of 890 active | inhibition, % at 16.5 µM | ARFGAP1-stimulated ARF1 GTP hydrolysis, GDP tracer FP | shares compounds with ARFGAP1 inhibitor;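 active = average inhibition over triplicates above the hit cutoff set in the earlier primary screen, cut at about 25% in these data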;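 also: 0% = Arfgap1 plus ARF1-GTP with DMSO and 100% = wells lacking Arfgap1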
Starred values were filed as active, the others as inactive; . = no result given; ! = repeats disagree. Most compounds without a hit are left out; they make up all but 1.3% or so of the library.

SMILES | ARFGAP1 inhibitor | LEDGF integ inh | CASP6 VEID inh | ASAP1 GAP inh | TDP2 inh | ASAP1 inh confirm | ARFGAP1 confirm
C[C@@H]1CN([C@H](C)CO)C(=O)c2cccc(NS(=O)(=O)c3ccc(F)cc3)c2O[C@@H]1CN(C)Cc1ccc(Cl)c(Cl)c1 | . | . | -1 | . | . | . | .
CC[n+]1ccc(/C=C/c2ccc(N(C)C)cc2)c2ccccc21 | 37* | -12 | -7 | 43* | 6 | 53* | 50*
Cc1cc(=O)[nH]c(N/N=C/c2ccco2)n1 | 1 | -1 | . | -6 | 5 | . | .
Cc1ccc(NC(=O)N2CCC(O)(c3ccc(Cl)cc3)CC2)cc1 | -7 | -4 | . | -14 | -1 | . | .
COc1ccc2cc(CO)c3cc(OC)c(OC)cc3c2c1 | 11 | -3 | 4 | 6 | -4 | . | .
O=C(COc1ccc2oc(-c3ccco3)cc(=O)c2c1)N1CCCCC1 | 80* | 0 | 20 | 32* | 5 | 42* | 72*
CCC1(c2ccc(F)cc2)NC(=O)N(CC(=O)Nc2ccc(N3CCCCC3)cc2)C1=O (stereo unspecified) | -6 | 0 | -3 | 10 | -10 | . | .
Cc1cc(NC(=O)c2ccc(Cl)cc2Cl)n(CCC#N)n1 | 10 | -1 | 1 | 4 | -2 | . | .
CC12CC3(C)CC(C)(C1)CC(C(=O)NC(=S)NC(C)(C)C)(C2)C3 | 9 | 1 | -1 | -3 | 3 | . | .
COC(=O)c1ccc(COc2ccc(/C=C(\C#N)c3nc4ccccc4[nH]3)cc2OC)o1 | 61* | 3 | . | 35* | 10 | 78* | 108*
COc1cc(/C=C/C(=O)Nc2ccc3nc4n(c(=O)c3c2)CCCC4)cc(OC)c1OC | 25* | -4 | 0 | 27* | -5 | 43* | 38*
Nc1nnc(-c2ccco2)s1 | 2 | -2 | . | 1 | 2 | . | .
O=C(COC(=O)c1cc(-c2ccco2)nc2ccccc12)NCc1ccccc1 | 13 | 7 | . | 6 | -15 | . | .
COc1ccc(/C=C2\Oc3cc(OCC(=O)N4CCC(C(=O)O)CC4)ccc3C2=O)c(OC)c1OC | 31* | 0 | -4 | 32* | -5 | 35* | 41*
Cc1cc(NC(=O)CSCC(=O)Nc2cc(C(F)(F)F)ccc2N2CCOCC2)no1 | 4 | 1 | 1 | -9 | -7 | . | .
O=C(NC(=S)Nc1ccccc1N1CCCCC1)c1ccco1 | -1 | 6 | 1 | -11 | -17 | . | .
Cc1cc(C(=O)COC(=O)c2n[nH]c3ccccc23)c(C)n1C | 33* | 1 | . | 34* | 2 | 35* | 52*
CO[C@H]1CN(C)C(=O)c2cc(NC(C)=O)ccc2OC[C@@H](C)N(C(=O)C2CCC2)C[C@H]1C | . | . | 3 | . | . | . | .
COc1ccc(-n2ncc3c(NCc4cccs4)ncnc32)cc1 | 1 | 2 | 4 | 1 | -4 | . | .
C[C@H]1CN([C@@H](C)CO)C(=O)c2cc(Br)cnc2O[C@H]1CN(C)Cc1ccccn1 | . | . | 2 | . | . | . | .
CCN1CCN(Cc2ccc(NC(=O)c3ccc(C)c(NC(=O)c4c[nH]c5cc(C(F)(F)F)ccc5c4=O)c3)cc2C(F)(F)F)CC1 | 45* | -2 | -6 | 43* | -4 | 53* | 70*
O=C(Cc1csc(NC(=O)Nc2ccc(Cl)cc2)n1)NCc1cccnc1 | 4 | -6 | -1 | -6 | -8 | . | .
COc1ccc(-n2nc(C(=O)NCC(=O)NCc3ccc(F)cc3)c3ccccc3c2=O)cc1OC | 139* | -3 | . | 43* | -18 | 49* | 88*
CCOC(=O)C1CCN(c2nc(N)c3c(N)nc(SCC(=O)O)cc3c2C#N)CC1 | 38* | -7 | 65* | 41* | 13 | 25* | .
Cn1c(N)c(C(=O)COC(=O)CCc2nc3ccccc3s2)c(=O)n(C)c1=O | 4 | 5 | 2 | 31* | -3 | 3 | .
SMILES | ARFGAP1 inhibitor | LEDGF integ inh | CASP6 VEID inh | ASAP1 GAP inh | TDP2 inh | ASAP1 inh confirm | ARFGAP1 confirm
COc1ccc2nc(N3C(=O)C(O)=C(C(=O)c4ccco4)C3c3ccccc3OC)sc2c1 (stereo unspecified) | 6 | -3 | 8 | 2 | 0 | . | .
Cc1nn(-c2ccccc2)c(N2CCCC2)c1/C=N/NC(=S)Nc1ccc(F)cc1 | 1 | 4 | -2 | 27* | -8 | 8 | .
O=C(Nc1nnc(-c2ccc3c(c2)OCCO3)o1)c1ccc(Cc2ccccc2)cc1 | 92* | 0 | -2 | 133* | 2 | 139* | 155*
COc1ccc(-n2nnnc2SCC(=O)c2ccc3c(c2)OCCO3)c(OC)c1 | 59* | -2 | 1 | 53* | -6 | 51* | 135*
CC1CCN(C(=O)c2[nH]cnc2C(=O)N[C@@H](C)C(=O)OCc2ccccc2)CC1 | -10 | -3 | 1 | 25* | 3 | 2 | .
COc1cccc(C(C)(O)c2nc(-c3ccc(S(C)(=O)=O)cc3)cs2)c1 (stereo unspecified) | 7 | 0 | -1 | 1 | 1 | . | .
CC1(Oc2ccc(Cl)cc2)CCN(Cc2ccc(OC(F)(F)F)cc2)C1 (stereo unspecified) | -3 | 1 | 2 | -2 | -5 | . | .
COc1ccc(-c2cc(NC=O)c3ncc(-c4ccc(C(C)=O)cc4)n3c2)cc1OC | 28* | 2 | 2 | 45* | -8 | 61* | 50*
Cc1ccc(Nc2cc(C)c3c(O)cccc3n2)cc1C | 9 | -4 | 6 | 30* | -11 | 18 | .
CCN1CCN(Cc2ccc(NC(=O)c3cc(NC(=O)c4cc5cccc(OC)c5o4)cc(OC)c3)cc2C(F)(F)F)CC1 | 20 | -1 | -10 | 29*! | 0 | 49* | .
Cc1ccc(-n2c(SCC(=O)Nc3ccc4cn[nH]c4c3)nnc2-c2ccco2)cc1 | 10 | 1 | . | 0 | 2 | . | .
Cc1onc(-c2ccccc2)c1-c1csc(N/N=C/c2ccccc2Cl)n1 | -8 | 2 | 1 | 5 | -11 | . | .
Cc1cc(N2CCN(C)CC2)nc2ccc(NC(=O)c3cccnc3Cl)cc12 | 29* | -1 | . | 49* | -5 | 25* | 28*
CC(=O)N1CCN(c2ccc(NC(=O)c3ccco3)cc2)CC1 | 7 | -1 | 4 | -1 | -8 | . | .
Oc1ccc(/C=N/Nc2nc(-c3cccnc3)nc3ccccc23)c(O)c1 | 1 | -1 | -1 | 15 | -12 | . | .
O=C(Nc1ccc(N2CCCC2)cc1)c1cc2ccccc2o1 | 77* | 2 | -2 | 43* | 8 | 146* | 6
Cc1cccnc1C1=NOC(Cc2ccccc2)C(=O)N1Cc1ccccc1F (stereo unspecified) | -6 | 3 | 0 | 26* | -12 | 8 | .
